Bioassay records deposited in PubChem by several laboratories.
The list is not random: actives were taken first. Their share in the collection is about 0.97%.
UCH37 inh: inhibitors of human deubiquitinating enzyme UCH37; Q9Y5K5; purified proteasome/UCH37, Ub-AMC cleavage fluorescence; inhibition, % (concentration not given with the values); actives 0.33% (n = 330,000); AID 588478;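 active = mean inhibition over replicate wells above about 20%, limit read from the data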;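 note: 0% = compound-free wells with enzyme and 100% = wells lacking proteasome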
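Material: human UCH37 enzyme supplied as purified proteasome complex / Amount: 0.15 nM proteasome as dispensed / Buffer or medium: pH 7.4 Tris-HCl (50 mM) with ovalbumin, ATP-MgCl2, DTT / Times: preincubation 30 min, reaction 25 min, room temperature / Technique: AMC fluorescence from Ub-AMC cleavage, excitation 355 nm, emission 460 nm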
JMJD2C inh: blocks human GASC-1 demethylase activity | Q9H3R0 | GST-JMJD2C(1-420) H3K9me3 demethylation, DELFIA europium | inhibition, % at 2.35 µM | actives 0.069% (n = 330,000) | AID 2099;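 active = more than half of a compound's replicate wells show inhibition beyond 50%, single wells judged on their own value; inconclusive = some, but no more than half, of replicates pass 50% inhibition; inactive = no replicate passes 50% inhibition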;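 note: signal counts dimethyl H3K9 product captured on neutravidin plate; 0% = median of DMSO wells and 100% = 0.3 times that DMSO median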
Target sequence (Q9H3R0 1-420 limits assumed): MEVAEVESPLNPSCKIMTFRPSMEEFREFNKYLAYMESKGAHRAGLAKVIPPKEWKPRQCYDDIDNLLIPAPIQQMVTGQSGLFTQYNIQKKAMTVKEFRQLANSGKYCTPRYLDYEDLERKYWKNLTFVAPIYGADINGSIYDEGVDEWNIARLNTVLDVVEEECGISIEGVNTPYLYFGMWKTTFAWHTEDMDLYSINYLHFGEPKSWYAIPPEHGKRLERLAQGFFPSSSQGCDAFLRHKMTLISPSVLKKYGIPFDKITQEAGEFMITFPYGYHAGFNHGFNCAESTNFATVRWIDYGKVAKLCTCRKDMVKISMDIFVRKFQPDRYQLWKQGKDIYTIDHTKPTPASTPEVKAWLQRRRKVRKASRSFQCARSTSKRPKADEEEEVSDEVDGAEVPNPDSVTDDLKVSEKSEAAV
A3A deaminase: inhibitors of human APOBEC3A DNA deaminase; P31941; recombinant A3A, FAM/TAMRA ssDNA deamination fluorescence; inhibition, % at 20 µM; actives 0.41% (n = 330,000); AID 493011;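 active = at least 40% inhibition at 20 µM here, with at most 30% in a related deaminase screen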;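 note: plate controls were A3A with DMSO for no effect and wells lacking A3A enzyme for full effect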
Target sequence (P31941 whole entry, looked up): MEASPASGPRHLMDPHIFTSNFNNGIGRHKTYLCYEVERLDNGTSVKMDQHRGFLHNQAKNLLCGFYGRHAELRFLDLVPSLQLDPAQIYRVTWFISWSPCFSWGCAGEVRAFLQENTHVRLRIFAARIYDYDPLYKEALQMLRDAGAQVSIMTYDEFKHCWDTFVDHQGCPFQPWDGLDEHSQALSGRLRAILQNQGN
A3G deaminase: APOBEC3G (human) deaminase inhibition; recombinant A3G, ssDNA deamination FAM/TAMRA fluorescence; inhibition, % at 20 µM; actives 0.28% (n = 330,000);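 active = inhibition of at least 40% at 20 µM, with no more than 30% in the related APOBEC3A deaminase screen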;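 note: plate controls were DMSO wells with A3G for no effect and wells lacking A3G enzyme for full effect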
A3A conf: confirmation of human APOBEC3A DNA deaminase inhibitors; shares compounds with A3A deaminase; recombinant A3A, ssDNA deaminase UDG fluorescence assay; inhibition, % at 20 µM; actives 63% (n = 1,400); AID 493151;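 active = inhibition reaching a set limit, 80% of the first screen's cutoff, at 20 µM in any replicate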;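 note: plate controls were DMSO wells with A3A for no effect and wells lacking A3A enzyme for full effect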
UDG A3A counter: UDG inhibition in APOBEC3A counter-screen; shares compounds with A3A deaminase; UDG counterscreen, FAM/TAMRA uracil oligo fluorescence; inhibition, % at 20 µM; 1,000 tested, under 10 active; call rule not given here
Starred values were filed as active, the others as inactive.

Results for O=C(NN=Cc1cccc(O)c1)c1ccc(COc2ccc3c(c2)CCC3)o1 ?
UCH37 inh: 3

Results for COc1cc(C=Nn2nnnc2N)ccc1OCc1c(C)no[n+]1[O-] ?
UCH37 inh: -5

How did CCCCN1C(=O)/C(=C/C=C2\Oc3ccccc3N2CC)SC1=S do in these assays?
UCH37 inh: 6; JMJD2C inh: -10

How did CCOc1ccc(NC(=O)C2CCCN2C(=O)Oc2ccccc2)cc1 (stereo not given) do in these assays?
JMJD2C inh: -8; A3A deaminase: 73*; A3G deaminase: 20; A3A conf: 78*; UDG A3A counter: -2

What do the screens show for `CC1CCCC=CC(=O)c2c(O)cc(O)cc2CC(=O)O1` (stereo not given)?
UCH37 inh: 3

What do the screens show for `CCc1n(CC(O)COCC2CC=CCC2)c2ccccc2[n+]1C` (stereo not given)?
UCH37 inh: 0; JMJD2C inh: 5; A3A deaminase: 62*; A3G deaminase: 27; A3A conf: 70*; UDG A3A counter: -2

Results for COc1cc(OC)c2ccc(=O)oc2c1C(CC(=O)N1CCCC(C)C1)c1ccc2c(c1)OCO2 (stereo not given) ?
UCH37 inh: -6; JMJD2C inh: 4; A3A deaminase: 28; A3G deaminase: 1

What do the screens show for `Cc1ccc(CN2C(=O)N/C(=C\c3ccc(-c4ccc(C(=O)O)cc4C)o3)C2=O)cc1`?
JMJD2C inh: -7; A3A deaminase: 53*; A3G deaminase: 21; A3A conf: 32*; UDG A3A counter: -1

Results for COC(=O)C1=C(C)N(Cc2ccccc2)C(=NCCc2ccccn2)N[C@H]1c1cccc(F)c1 ?
UCH37 inh: 4; JMJD2C inh: -8; A3A deaminase: 48*; A3G deaminase: 15; A3A conf: 63*; UDG A3A counter: -4

What do the screens show for `COc1ccc(CCNC(=O)Cc2c(Cl)cccc2Cl)cc1`?
UCH37 inh: 3; JMJD2C inh: 1; A3A deaminase: 44*; A3G deaminase: 3; A3A conf: 7

How did O=C(CSc1nc2ccccc2c(=O)[nH]1)c1cccs1 do in these assays?
UCH37 inh: 0; JMJD2C inh: -7; A3A deaminase: 44*; A3G deaminase: 0; A3A conf: 0

What do the screens show for `Cc1cc(C)cc(NC(=O)C2CCCN2C(=O)Oc2ccccc2)c1` (stereo not given)?
UCH37 inh: 2; JMJD2C inh: -9; A3A deaminase: 3; A3G deaminase: -3

Results for COC(=O)CCCCCCCCC(O)C[N+]1(C)CCOCC1 (stereo not given) ?
UCH37 inh: 6; JMJD2C inh: -2; A3A deaminase: 53*; A3G deaminase: 23; A3A conf: 78*; UDG A3A counter: -3

What do the screens show for `CCOc1ccc(NC(=O)c2cc3ccccc3cc2O)cc1`?
UCH37 inh: 0; JMJD2C inh: -27; A3A deaminase: 63*; A3G deaminase: 13; A3A conf: 52*; UDG A3A counter: -3

Results for Cc1ccc(NC(=O)Cn2cc(C(=O)C3CC3)c3ccccc32)c(C)c1 ?
UCH37 inh: 4; JMJD2C inh: -15; A3A deaminase: -5; A3G deaminase: -7

How did O=C(CSc1ncn(-c2ccccc2)n1)Nc1ccc2c(c1)OCO2 do in these assays?
UCH37 inh: 4; JMJD2C inh: -17; A3A deaminase: 46*; A3G deaminase: 12; A3A conf: 11

What do the screens show for `COc1ccc(CCn2c(C)cc(C(=O)CSc3nnc(N)s3)c2C)cc1`?
UCH37 inh: 3; JMJD2C inh: 1; A3A deaminase: 44*; A3G deaminase: -7; A3A conf: -6; UDG A3A counter: -2

What do the screens show for `CCOC(=O)c1c2c3c(c(Cl)ccc3[nH]c1=O)C(=O)c1ccccc1-2`?
UCH37 inh: 7; JMJD2C inh: -17; A3A deaminase: 2; A3G deaminase: 28

Results for CCn1c(C)nc2cc(S(=O)(=O)Nc3ccc(C)cc3)ccc21 ?
UCH37 inh: -2; JMJD2C inh: 0; A3A deaminase: 66*; A3G deaminase: 17; A3A conf: 55*; UDG A3A counter: 2

What do the screens show for `CCCOc1ccc(/C=c2\sc3nc(-c4ccco4)nn3c2=O)cc1OCC`?
JMJD2C inh: -17; A3A deaminase: 74*; A3G deaminase: 21; A3A conf: 30*; UDG A3A counter: -3

How did Cc1cc(C)c2c(=O)n(CC(=O)Nc3ccc(Br)c(C)c3)sc2n1 do in these assays?
UCH37 inh: 7; JMJD2C inh: 1

How did COc1ccc(C(=O)Nc2ccc(Cl)c(S(=O)(=O)Nc3ccccc3OC)c2)cc1 do in these assays?
UCH37 inh: -1; JMJD2C inh: -1; A3A deaminase: 0; A3G deaminase: -5

What do the screens show for `Cc1nn(-c2ccccc2)c(C)c1C=NNC(=O)c1ccccc1O`?
UCH37 inh: -12

How did CN(C)c1ccc(/C=C/c2cccc[n+]2[O-])cc1 do in these assays?
JMJD2C inh: 5; A3A deaminase: -4; A3G deaminase: -8

Results for CCn1nc(C)c(C=NNC(=O)Cn2nccc2C)c1C ?
UCH37 inh: 2

Results for Cc1c(C(=O)OC(C)C(C)C[N+](C)(C)C)oc2ccccc12 (stereo not given) ?
UCH37 inh: -1; JMJD2C inh: -1; A3A deaminase: 83*; A3G deaminase: 24; A3A conf: 81*; UDG A3A counter: -3

What do the screens show for `Cc1cc(C=NNC(=O)CC2(C)OCCO2)c(C)n1-c1ccc(Cl)c(Cl)c1`?
UCH37 inh: 4

What do the screens show for `COc1cccc2cc(C(=O)Nc3ccccc3C)c(=NO)oc12`?
UCH37 inh: 2

How did COc1ccc(Cl)cc1C(=O)NNC(=O)c1csc(N2CCOCC2)n1 do in these assays?
UCH37 inh: 5; JMJD2C inh: -14; A3A deaminase: 41*; A3G deaminase: -6; A3A conf: -4; UDG A3A counter: 3

What do the screens show for `CCOC(=O)c1ccc2c(c1)n(CCO)c(C)[n+]2CC`?
UCH37 inh: 4; JMJD2C inh: -14; A3A deaminase: 43*; A3G deaminase: 21; A3A conf: 82*; UDG A3A counter: 7

Results for O=C1C2C3C=CC(C3)C2C(=O)N1c1ccncc1 (stereo not given) ?
UCH37 inh: -2; JMJD2C inh: 0; A3A deaminase: 83*; A3G deaminase: -6; A3A conf: -8; UDG A3A counter: -4

How did O=C1CN(c2ccccc2)C(=S)N1C(=O)c1ccccc1 do in these assays?
JMJD2C inh: 7; A3A deaminase: -7; A3G deaminase: 0

What do the screens show for `OC12CCCCC1C(c1ccc3c(c1)OCO3)N(Cc1cccc(F)c1)CC2` (stereo not given)?
UCH37 inh: 0; JMJD2C inh: 9

What do the screens show for `COc1ccc(C=NNC(=O)c2cccnc2)cc1CSc1ccccn1`?
UCH37 inh: 4

Results for CCOC(=O)Cn1c(C)[n+](C)c2cc(Cl)c(Cl)cc21 ?
UCH37 inh: 1; JMJD2C inh: 2; A3A deaminase: 87*; A3G deaminase: 24; A3A conf: 81*; UDG A3A counter: 2

What do the screens show for `CCOCCCN(Cc1cc2cc(C)cc(C)c2[nH]c1=O)C(=O)N(CC)CC`?
UCH37 inh: -12; JMJD2C inh: -3; A3A deaminase: 0; A3G deaminase: 0
